CHRM4 PAM = CHRM4 positive allosteric modulation. activation, % at 3 µM. CHO-K1 hM4/Gqi5, Fluo-8 calcium fluorescence, ACh EC20; 0% = ACh EC20, 100% = maximal ACh. hit rate 0.4% among 360,000;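 active means activation above its plate's cutoff, the mean activation of sample wells plus 3 SD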
Target sequence (P08173 whole entry, looked up): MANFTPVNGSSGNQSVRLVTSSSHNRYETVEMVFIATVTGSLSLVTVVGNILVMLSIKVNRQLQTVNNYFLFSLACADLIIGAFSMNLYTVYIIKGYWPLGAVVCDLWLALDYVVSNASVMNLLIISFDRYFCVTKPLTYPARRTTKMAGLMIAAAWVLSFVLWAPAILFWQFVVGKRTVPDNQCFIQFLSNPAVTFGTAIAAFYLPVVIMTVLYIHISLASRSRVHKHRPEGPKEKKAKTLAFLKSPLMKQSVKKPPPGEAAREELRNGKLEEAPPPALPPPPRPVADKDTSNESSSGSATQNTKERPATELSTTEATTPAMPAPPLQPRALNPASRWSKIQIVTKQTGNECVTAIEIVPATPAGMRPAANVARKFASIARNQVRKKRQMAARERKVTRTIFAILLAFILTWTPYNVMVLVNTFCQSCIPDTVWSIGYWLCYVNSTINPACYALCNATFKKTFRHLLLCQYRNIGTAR
M4 ag = agonists of human muscarinic M4 receptor (CHRM4); P08173; CHO-K1 hM4/Gqi5, Fluo-8 calcium fluorescence; vehicle 0%, full acetylcholine response 100%; activation, % at 3 µM; hit rate 0.14% among 360,000;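 active means activation above the run mean over all test wells plus 3 SD, cut at about 32% in these data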;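 further: peak over basal fluorescence ratio per well then scaled between controls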
CHRM5 agonist = agonists of human muscarinic M5 receptor (CHRM5) | CHO-K1 hM5 cells, Fluo-8 calcium fluorescence; 0% DMSO wells, 100% maximal acetylcholine response | activation, % at 3 µM | hit rate 0.19% among 360,000;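 active means activation above the run's mean over test compounds plus 3 SD, cut at about 23% in these data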;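 further: signal is peak over basal fluorescence ratio across the kinetic read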
M5 antag = CHRM5 antagonism in calcium assay | CHO-hM5 cells, Fluo-8 calcium fluorescence, ACh EC80 | inhibition, % at 3 µM | hit rate 0.59% among 360,000 | AID 624040;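 active means inhibition above a per-plate cutoff, the mean of that plate's test compounds plus 3 SD, cut at about 27% in these data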
M4 antag = CHRM4 antagonism in calcium assay. inhibition, % at 3 µM. AID 624125. CHO-hM4 cells, ACh EC80, Fluo-8 calcium fluorescence. P08173. hit rate 0.73% among 360,000;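 active means inhibition above its plate's cutoff, the mean inhibition of sample wells plus 3 SD, cut at about 27% in these data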
M5 PAM = CHRM5 positive allosteric modulation. CHO-K1 hM5, Fluo-8 calcium, ACh EC20 PAM; 0% = ACh EC20, 100% = ACh EC100. activation, % at 3 µM. hit rate 0.3% among 360,000. AID 624038;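 active means activation above the run cutoff, the mean activation of all test compounds plus 3 SD, cut at about 18% in these data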
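System – CHO-K1 hM5 cells · Compound – 3 µM, single dose · Incubation – compound preincubation 140 s before EC20 acetylcholine addition · Technique – Fluo-8 calcium fluorescence · Measure – Max/basal fluorescence ratio as % of EC20–EC100 ACh window · Benchmarks – low control EC20 acetylcholine (0%), high control EC100 acetylcholine (100%) · Replication – singlicate, one well per test compound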
Of the large screens only hits and unclear results are named; the others gave an inactive call. Most compounds without a hit are left out; they make up all but 1.9% or so of the library.

CC(C)c1ccc(Nc2ncc3c(n2)CCN(C(=O)Nc2ccc(F)c(Cl)c2)C3)cc1	none
O=C(CN1C(=O)C2CC=CCC2C1=O)Nc1nnc(C2CC2)s1 (stereo not drawn)	none
COc1ccc(CNS(=O)(=O)c2ccc3c(c2)N(C)CCO3)cc1	M5 antag 29
O=C1CCC(=O)N1OCCCOc1ccc2c(c1)CCC2	none
COc1cccc(NC(=S)NN2C(C)CCCC2C)c1 (stereo not drawn)	none
O=C(CSc1nc(C(F)(F)F)cc(=O)[nH]1)NCc1ccc2c(c1)OCO2	none
COc1cc(/C=C/c2ccc3c(Br)cc(Br)c(O)c3n2)ccc1O	none
CCCNC(=O)Cn1c(=O)/c(=C\c2ccc(-c3ccc([N+](=O)[O-])cc3)o2)s/c1=C\C(=O)C(C)(C)C	CHRM5 agonist 25
O=C(COc1ccc(Br)cc1)N1CCOCC1	M5 PAM 18.3
CC(C)C[C@H]1CNC(=O)C(=O)N1C[C@@H]1CCCN1C[C@H](Cc1ccc(O)cc1)N1C[C@H](Cc2ccccc2)N(CC2CCCCC2)C(=O)C1=O	M4 antag 37
CC1(C(=O)NCc2ccco2)Cc2c(-c3ccccc3)ccnc2O1 (stereo not drawn)	none
CC1CCN(CCCNC(=O)C2CCC(=O)N2C2CCCC2)CC1 (stereo not drawn)	none
CCOC(=O)c1ccc(NC(=S)NCCc2ccccc2)cc1	none
N/C(=N\OC(=O)CSc1ccccc1)c1ccccn1	CHRM4 PAM 21
NS(=O)(=O)c1ccc(Nc2nc(-c3cccc([N+](=O)[O-])c3)cs2)cc1	none
O=C(NCC(=O)N(Cc1cccs1)C(C(=O)NC1CCCCC1)c1cccnc1)c1ccco1 (stereo not drawn)	none
C=CC1CN(CC(=O)OC)S(=O)(=O)c2ccccc21 (stereo not drawn)	none
COc1ccccc1C(=O)Nc1ccc2c(c1)nc(CN1CCN(C(C)=O)CC1)n2C	M4 antag 27
Cc1ccc(S(=O)(=O)N2CCCCC2c2cccnc2)c(C)c1C (stereo not drawn)	none
CC(C)CCNC(=O)NC(=O)COC(=O)c1cc(S(=O)(=O)N2CCOCC2)ccc1N1CCCCC1	none
O=C(/C=C/c1ccccc1)N1c2ccccc2Sc2ccc(C(F)(F)F)cc21	CHRM4 PAM 29
CCN(CC)S(=O)(=O)c1ccc(C(=O)NCC(c2cccs2)N2CCOCC2)cc1 (stereo not drawn)	M4 antag 39
COc1cc(OC)cc(OC2(C)CCN(Cc3ccc(OC(C)C)cc3)C2)c1 (stereo not drawn)	M4 antag 53
CCOC(=O)c1nc(C)sc1-c1ccnn1S(=O)(=O)c1ccccc1C(F)(F)F	none
Clc1ccc2nc3ccccn3c2c1	none
CC1CCCN(CCC(=O)c2ccccc2)C1 (stereo not drawn)	none
CC1OC(CC(=O)O)CC2=C1C(=O)c1c(O)cccc1C2=O (stereo not drawn)	M5 antag 49, M4 antag 36
CCOC(=O)c1ccc(NC(=S)NCC(O)c2ccccc2)cc1 (stereo not drawn)	M5 antag 37.7
Cc1ccc(-c2c(C(=O)N/N=C/c3ccsc3)nnn2-c2nonc2N)cc1	CHRM5 agonist 26
O=C(NC(=S)N1CCCCC1c1cccnc1)c1ccc(F)cc1 (stereo not drawn)	none
CCCCCCCCCCCCCCCC[n+]1cccc2ccccc21	M5 antag 64, M4 antag 52
CCOC(=O)C(C)c1nn(C)c(=O)c2ccccc12 (stereo not drawn)	none
CCC(C)(C)c1ccc(OCCCC[n+]2cccc(C)c2C)c(C(C)(C)CC)c1	M5 antag 47, M4 antag 62
CCN(CC)CCOC(=O)C(c1ccccc1)c1ccccc1	M5 antag 97.7, M4 antag 53.8
CC(=O)Nc1ccc(NC(=O)c2cc[n+]([O-])cc2)cc1	M5 antag 29
CCCCc1c(-c2ccc(OC)cc2)ncn1CCc1ccccc1OC	M4 antag 33
Cn1c(=Nc2ccc(N3CCOCC3)cc2)ccc2ccccc21	M5 antag 39
O=C(COC(=O)C1CCC1)NCc1ccccc1	CHRM4 PAM 24
COc1cc(/C=C/C(=O)c2ccc3c(c2)OCO3)cc(Cl)c1O	M4 ag 125, CHRM5 agonist 50, M5 antag 33, M4 antag 32
O=C(COC(=O)c1ccc(F)c(S(=O)(=O)N2CCOCC2)c1)NCCc1ccccc1	CHRM4 PAM 21
Cn1c(CO)cnc1S(=O)(=O)Cc1ccc(Cl)cc1	none
CSc1ccc(/C=N/NC(=O)CN2CCN(Cc3ccc(Cl)cc3)CC2)cc1	M4 antag 34.7
O=C(c1ccco1)N1CCN(Cc2cccnc2)CC1	none
CN(Cc1cnn(C)c1)C(=O)CC1C(=O)NCCN1Cc1cccc(Oc2ccccc2)c1 (stereo not drawn)	M5 antag 32
O=C1N[C@@H](Cc2c[nH]c3ccccc23)COC(=O)[C@@H](Cc2ccc(F)cc2)C/C=C\C[C@H]1CC(=O)N(CCO)Cc1ccccc1	M4 antag 28
COc1ccc(NC(=O)CSC2=C(C#N)C(c3ccco3)C3=C(CCCC3=O)N2)c(OC)c1 (stereo not drawn)	M5 antag 42
C(=C\c1ccccc1)/CN1CCN(C(c2ccccc2)c2nnnn2C2CCCC2)CC1 (stereo not drawn)	M5 antag 44
CCN(CCO)C(=O)C(c1ccccc1)c1ccccc1	none
CC(C)(C)n1nnnc1C(c1ccnc2ccccc12)N1CCN(C/C=C/c2ccccc2)CC1 (stereo not drawn)	none
CC(CCc1ccccn1)C(=O)C(C)CCc1ccccn1 (stereo not drawn)	none
CC(C)c1ccc(CN2CCC(C)(Oc3ccc(Cl)cc3)C2)cc1 (stereo not drawn)	none
CCOC(=O)N1CCN(CC(=O)N2c3ccccc3Sc3ccccc32)CC1	none
OC1(C#CCN2CCCC2)c2ccccc2-c2ccccc21	M5 antag 51, M4 antag 47
COc1ccc(Cl)cc1N(CC(=O)Nc1cccc(SC)c1)S(C)(=O)=O	none
Cc1cc(N=Cc2cc(Br)ccc2O)no1	none
O=C1CSC(c2ccccc2)N1c1ccc([N+](=O)[O-])cc1 (stereo not drawn)	M4 antag 33.3
Cn1c(N=Nc2ccc(N3CCOCC3)cc2)[n+](C)c2ccccc21	none
Cc1ncc(C[n+]2csc(C)c2C)c(N)n1	M5 PAM 21.9
Cc1nnc(N2CCOCC2)c2ccccc12	CHRM4 PAM 25
N#Cc1c(-c2ccccc2Cl)cc(C2CC2)nc1N	M4 ag 62, CHRM5 agonist 56
CC(=O)Oc1cccc(N2C(=O)c3ccccc3C2=O)c1	none
Cc1cc(Cl)cc(Cl)c1OCCN1CCCC1	M5 PAM 23.8

From PubChem BioAssay
